Among all 130,000 compounds or so, about 1,000 (0.77%) were called active. Not shown: some 1% with an inconclusive outcome.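 Rule for the calls: active = activation at 2 µM above a set limit, confirmed on inspection of the cell images; inconclusive = above the set limit but not confirmed on image inspection; inactive = the rest.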 The sample as a whole holds a higher share of actives than the screen did.

The assay can be described thus: insulin gene promoter stimulation in islet cells – imaging, TRM-6 cells (human fetal islet line), eGFP reporter, cell count, primary screen (AID 1296;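 for activation: share of cells whose green reporter signal exceeds an intensity cutoff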). The conditions noted are these: at 2 µM; activation: stronger effect = higher value, plate-scaled: unstimulated 0, stimulated control 100; normalized cell count: measured here: cell count (toxicity). A digest of the protocol:
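test system = TRM-6 insulin promoter–eGFP reporter cells | benchmarks = stimulated versus unstimulated wells as plate controls | read-out basis = percent cells above green-intensity threshold, converted to percent activation versus plate controls | detection = fixed-cell fluorescence microscopy, eGFP plus Hoechst | incubation = tamoxifen pre-incubation 15 h overnight, then compound exposure 48 h at 37 °C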
As for `CC(CC(=O)O)C(=O)c1ccc(Cl)c([N+](=O)[O-])c1` (stereo unspecified), the activation is 6.67% (inactive) and the normalized cell count turned out to be 136%.
For `CC(C)CCNC(=O)CC1C(=O)N(Cc2ccccc2)C(C)c2nc3ccccc3n21` (stereo unspecified), in that order: 127% (inactive) and 118%.
`O=C(CCc1[nH]c2ccccc2c1Sc1ccccc1)N(CCO)CCO`: the activation was -6.9% (inactive) and the normalized cell count is 121%.
The corresponding values for `C=CCn1c(CCc2ccc(OC(C)C)cc2)n[nH]c1=S` are 0% (inactive) and 117%.
With `COc1ccc(CC(=O)NCc2nnc(SCC(=O)Nc3nccs3)n2C)cc1`, the activation is 330% (active) and the normalized cell count turned out to be 83.7%.
In the case of `O=C(Nc1ccccc1)c1ccc2nsnc2c1`, the activation is 193% (active) and the normalized cell count is 111%.
Take `CC(C)(C)NC(=O)CN(C(=O)c1ccc(Cl)nc1)c1cccc2ccccc12`: the activation is 108% (inactive) and the normalized cell count is 93%.
`CC1CC(C)CN(C(=O)CSc2ccsc2[N+](=O)[O-])C1` (stereo unspecified): the activation is 0% (inactive) and the normalized cell count is 74.7%.
Turning to `Cc1[nH]c2ccccc2c1SCC(=O)Nc1nccs1`, the activation was 5.56% (inactive) and the normalized cell count came to 140%.
For `CC(Sc1nncn1C)C(=O)Nc1cc(C(F)(F)F)ccc1N1CCOCC1` (stereo unspecified), in that order: 0% (inactive) and 135%.
As for `O=C(O)COc1ccc(/C=N/O)cc1Br`, the activation is 8.33% (inactive) and the normalized cell count worked out at 101%.
Turning to `COc1ccc(C(=O)N/N=c2\oc3ccccc3cc2C(N)=O)cc1`, the activation is 0% (inactive) and the normalized cell count was determined as 70.8%.
On to `CCOC(=O)c1c(NC(=O)CSc2nnc(C)c(=O)[nH]2)sc2c1CCC2`, for which the activation was 8.33% (inactive) and the normalized cell count stood at 125%.
As to `Cc1ccsc1C1C(C#N)=C(N)OC2=C1C(=O)CC(C)(C)C2` (stereo unspecified), the activation was 0% (inactive) and the normalized cell count was 62.4%.
Turning to `Cc1nn(C)c(Oc2ccccc2)c1[N+](=O)[O-]`, the activation is 7.04% (inactive) and the normalized cell count stood at 55.2%.
With `CS(=O)(=O)N(Cc1ccccc1)c1ccc(C(=O)NN=C2CCCCCC2)cc1`, the activation was -6.9% (inactive) and the normalized cell count is 150%.
For the compound `Cc1nnc(SCc2cccc(Cl)c2)n(N)c1=O`, the activation is 508% (active) and the normalized cell count amounted to 36.8%.
`Cc1nn2c3cc(N4CCOCC4)ccc3nc2c2ccccc12`: the activation was 63.5% (inactive) and the normalized cell count amounted to 79.7%.
Take `COC(=O)CSc1nc(C)c2ccc(OC)cc2n1`: the activation is 438% (active) and the normalized cell count came to 69.4%.
Consider `Cc1ccc2c(Cl)c(C(=O)NCCCn3ccnc3)sc2c1`, for which the activation is 352% (inactive) and the normalized cell count amounted to 42%.
The corresponding values for `O=C(CN(c1cccc(Cl)c1)S(=O)(=O)c1ccccc1)NN=C1CCCC1` are -5.88% (inactive) and 82.1%.
For the compound `COc1ccc(OC(C)C(=O)Nc2cccnc2)cc1` (stereo unspecified), the activation was -8.57% (inactive) and the normalized cell count is 50%.
Consider `O=C(COc1ccc2c(C(F)(F)F)cc(=O)oc2c1)Nc1ccc2c(c1)OCCO2`, for which the activation is 2.7% (inactive) and the normalized cell count came out at 112%.
`Cc1ccc(O)c(-c2cc(C(=O)NCc3ccccc3)[nH]n2)c1`: the activation is -7.14% (inactive) and the normalized cell count was 81.6%.
For `COc1ccc(C2CC(c3cccs3)Nc3nnnn32)cc1` (stereo unspecified), the activation was -78.6% (inactive) and the normalized cell count is 120%.
As for `Cc1nc(CC(=O)NNS(=O)(=O)c2ccc(F)c(Cl)c2)cs1`, the activation is -7.69% (inactive) and the normalized cell count was 104%.
`O=C(Nc1ccncc1)c1c(F)cccc1F`: the activation was -5.26% (inactive) and the normalized cell count came to 90.9%.
On to `CCOC(=O)NN1C(=O)c2ccccc2NC1c1ccccc1O` (stereo unspecified), for which the activation is 2.78% (inactive) and the normalized cell count amounted to 107%.
For `CCc1ccc(NC(=O)Nc2ccncc2)cc1`, in that order: 268% (active) and 67.1%.
As to `Cc1nn(Cc2ccc(C(=O)N3N=C(C(F)F)CC3(O)C(F)F)cc2)c(C)c1[N+](=O)[O-]` (stereo unspecified), the activation is 4.44% (inactive) and the normalized cell count was 126%.
Turning to `CCC(C)(C(=O)NC1CCCCC1)N(C)C(=O)c1ccc2c(c1)OCO2` (stereo unspecified), the activation is 8.57% (inactive) and the normalized cell count turned out to be 95.1%.
Consider `Cc1ccc(OC(=O)c2cc3ccccc3o2)cc1`, for which the activation was 79.3% (active) and the normalized cell count amounted to 174%.
For `O=C(CSc1nn(-c2ccc(F)cc2)c(=S)s1)NC1CCS(=O)(=O)C1` (stereo unspecified), the activation is 5.88% (inactive) and the normalized cell count stood at 104%.
Consider `COc1ccc(N2CCN(C(=O)COc3ccc4c(C)cc(=O)oc4c3)CC2)cc1`, for which the activation was -8.33% (inactive) and the normalized cell count came to 132%.
For `Cc1ccc(-n2ncc3c(Nc4cccc(C(=O)O)c4)ncnc32)cc1`, the activation is 6.67% (inactive) and the normalized cell count is 45%.
Take `COCCCNCCOCCOc1ccc(Cl)cc1Br`: the activation is 6.67% (inactive) and the normalized cell count turned out to be 166%.
For the compound `O=C(CN1CCOCC1)N1CCCc2c1c(=O)oc1ccc(OCc3ccccc3)cc21`, the activation is 21.5% (inactive) and the normalized cell count turned out to be 118%.
`CCN1/C(=C\c2ccc3ccccc3[n+]2CC)Sc2cc(C)ccc21`: the activation is 567% [fluoresces] (active) and the normalized cell count is 15.3%.
For `COc1ccc(N2CCN(C(=O)c3ccc4c(Cl)c5c(nc4c3)CCCC5)CC2)cc1`, in that order: 0% (inactive) and 94.9%.
`CCNC(=S)N(CCc1c(C)[nH]c2ccc(C)cc12)Cc1ccco1`: the activation is 340% (active) and the normalized cell count came to 55.7%.
For the compound `CN(C)CCCCCN(C)Cc1cc2ccccc2o1`, the activation is 319% (active) and the normalized cell count was 86.1%.
As for `CC1=NN(C(=O)Cc2ccc(C)cc2)C(O)(c2cccnc2)C1` (stereo unspecified), the activation was -5.41% (inactive) and the normalized cell count is 170%.
For the compound `CS(=O)(=O)N(CC(=O)Nc1ccc(Cl)c(Cl)c1)C1CCCCC1`, the activation was 5.71% (inactive) and the normalized cell count was 124%.
As to `OC1CSc2nc3ccccc3n2C1` (stereo unspecified), the activation was 0% (inactive) and the normalized cell count was determined as 81.8%.
Consider `COCCNC(=S)c1ccc(OC)cc1`, for which the activation was 433% (active) and the normalized cell count turned out to be 62.5%.
For `CCOc1ccc(S(=O)(=O)Nc2ccncc2)c(C)c1C`, in that order: -72.7% (inactive) and 133%.
As for `CN1/C(=C\C=C2\N=C(c3ccc(F)cc3)OC2=O)C(C)(C)c2ccccc21`, the activation was 121% (active) and the normalized cell count is 53.1%.
For `O=C(Nc1ccccc1N1CCCCC1)c1cccc(F)c1`, in that order: 5.71% (inactive) and 92.9%.
As for `COc1ccccc1-c1nc(SC)n[nH]1`, the activation is -5.26% (inactive) and the normalized cell count turned out to be 131%.
In the case of `CCC(C)NC(=O)c1nn(C)c(=O)c2ccccc12` (stereo unspecified), the activation was -5.56% (inactive) and the normalized cell count turned out to be 169%.
For `CN1CCN(C(=O)/C(=C\c2ccc3c(c2)OCO3)NC(=O)c2cccs2)CC1`, in that order: -8.33% (inactive) and 121%.
The corresponding values for `O=C(Nc1cccc(Cl)c1)Nc1nnc(-c2ccccc2)o1` are 4.65% (inactive) and 60.8%.
Consider `CC(O)c1nc2ccccc2n1Cc1ccc([N+](=O)[O-])cc1` (stereo unspecified), for which the activation is -2.94% (inactive) and the normalized cell count turned out to be 149%.
For `Cc1ccccc1OCCOc1ccc([N+](=O)[O-])cc1/C=N/n1cnnc1`, in that order: 107% (inactive) and 5.92%.
As for `COC(=O)CSc1nnc(-c2cccnc2)o1`, the activation was 5.13% (inactive) and the normalized cell count was determined as 134%.
As for `COc1ccc(-c2nc(-c3ccccc3)no2)c(OC)c1`, the activation is 0% (inactive) and the normalized cell count worked out at 103%.
`CC(C)COP(=O)(c1ccc(N(C)C)cc1)C(Nc1ccccc1)c1cccnc1` (stereo unspecified): the activation was 2.94% (inactive) and the normalized cell count is 145%.
As for `Cn1cccc1-c1nc2ccccc2n1C`, the activation is 300% (active) and the normalized cell count was found to be 75.7%.

For the origin of these results see PubChem BioAssay AID1296 (Columbia University Molecular Screening Center, 2008).
